{"data": "Experimental data of several laboratories", "note": "Lines come from different studies, so protocols differ."}
{"Compound": "Oc1c(Cl)cc(Cl)cc1-c1[nH]c(Cl)c(Cl)c1Cl", "target or system": "Pseudomonas aeruginosa", "observed": "microbial growth", "strain": "ATCC27853", "endpoint": "MIC", "value": "64 µM"}
{"Compound": "Cc1sc2c(c1C)C(c1ccc(Cl)cc1)=N[C@@H](CC(=O)OC(C)(C)C)c1nnc(C)n1-2", "target or system": "Jurkat", "observed": "cell growth or viability", "technique": "ATP luminescence", "time": "72 h", "endpoint": "IC50", "value": "1.01 µM"}
{"Compound": "COc1c(N2C[C@@H]3CCCN[C@@H]3C2)c(F)cc2c(=O)c(C(=O)O)cn(C3CC3)c12", "target or system": "Mycobacteroides abscessus", "observed": "microbial growth", "strain": "ATCC19977", "endpoint": "MIC", "value": "1 µM"}
{"Compound": "Oc1c(Br)cc(Br)cc1-c1[nH]c(Br)c(Br)c1Br", "target or system": "Pseudomonas aeruginosa", "observed": "microbial growth", "strain": "ATCC27853", "endpoint": "MIC", "value": "64 µM"}
{"Compound": "O=c1ccc2nc3ccc(OCc4ccc([N+](=O)[O-])o4)cc3oc-2c1", "target or system": "Pseudomonas aeruginosa", "observed": "microbial growth", "time": "24 h", "endpoint": "MIC", "value": "> 32 mg/L"}
{"Compound": "COc1c(N2CC3CCCNC3C2)c(F)cc2c(=O)c(C(=O)OCc3cnc([N+](=O)[O-])s3)cn(C3CC3)c12 (centres unmarked)", "target or system": "Pseudomonas aeruginosa", "observed": "microbial growth", "strain": "ATCC27853", "endpoint": "MIC", "value": "6 µM"}
{"Compound": "N.N.[Cl][Pt][Cl]", "target or system": "PLC", "observed": "cell growth or viability", "technique": "MTT", "time": "72 h", "endpoint": "IC50", "value": "8.21 µM"}
{"Compound": "O=c1ccc2nc3ccc(O)cc3oc-2c1", "target or system": "Pseudomonas aeruginosa", "observed": "microbial growth", "time": "24 h", "endpoint": "MIC", "value": "> 32 mg/L"}
